In brackets after ≈: the same amount, converted by molar mass.
Columns and labels:
[1] = tested on: Vesicular stomatitis virus; experiment: Minimum inhibitory concentration required to reduce vesicular stomatitis virus (VSV) induced cytopathogenicity by 50%; assay type: functional
Human alphaherpesvirus 2 = experiment: Minimum inhibitory concentration required to reduce Herpes simplex virus type 2 (HSV-2 strain G) induced cytopathogenicity by 50%; assay type: functional
Human alphaherpesvirus 1 = experiment: Minimum inhibitory concentration required to reduce Herpes simplex virus type 1 (HSV-1, strain KOS) induced cytopathogenicity by 50%; assay type: functional
[2] = tested on: Mammalian orthoreovirus 1; experiment: Minimum inhibitory concentration required to reduce reo virus type 1 induced cytopathogenicity by 50%; assay type: functional
Coxsackievirus B4 = experiment: Minimum inhibitory concentration required to reduce Coxsackie virus type B-4-induced cytopathogenicity by 50%; assay type: functional
L1210 [3] = experiment: Minimum inhibitory concentration required to reduce incorporation of [methyl-3H]dThd into TCA-insoluble material from murine leukemia L1210 cells; assay type: functional; conditions: Mus musculus
Procedure, shortened: (§1)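 Murine L1210 leukemia cells; MIC50 is the concentration reducing cell growth, or incorporation of [methyl-3H]dThd into TCA-insoluble material (DNA synthesis), by 50%. Average of at least three separate experiments.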

HeLa = experiment: Minimum cytotoxic concentration required to cause a microscopically detectable alteration of normal cell morphology in Hela cells; assay type: functional, Homo sapiens
Procedure, shortened: (§2)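 Cytotoxicity read microscopically as the minimum concentration producing a detectable alteration of normal cell morphology, in PRK, HeLa or Vero cell cultures. Average of two to three separate experiments.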

Human respirovirus 3 = experiment: Minimum inhibitory concentration required to reduce parainfluenza type 3 induced cytopathogenicity by 50%; assay type: functional
Poliovirus 1 = experiment: Minimum inhibitory concentration required to reduce Polio virus type 1 induced cytopathogenicity by 50%; assay type: functional; conditions: Enterovirus C
Vero = experiment: Minimum cytotoxic concentration required to cause a microscopically detectable alteration of normal cell morphology in Vero cells; assay type: functional, Chlorocebus sabaeus; procedure, shortened: as §2
[4] = tested on: Vesicular stomatitis virus; experiment: Minimum inhibitory concentration required to reduce Vesicular stomatitis virus (VSV) induced cytopathogenicity by 50%; assay type: functional
Sindbis virus = experiment: Minimum inhibitory concentration required to reduce sindbis virus induced cytopathogenicity by 50%; assay type: functional
L1210 [5] = experiment: Inhibition of murine leukemia L1210 cell growth; assay type: functional; conditions: Mus musculus; procedure, shortened: as §1
Measles morbillivirus = experiment: Minimum inhibitory concentration required to reduce measles virus induced cytopathogenicity by 50%; assay type: functional
Oryctolagus cuniculus = organism: Oryctolagus cuniculus; experiment: Minimum cytotoxic concentration required to cause a microscopically detectable alteration of normal cell morphology in primary rabbit kidney cells; assay type: functional; procedure, shortened: as §2
L1210 [6] = experiment: Minimum inhibitory concentration required to reduce incorporation of [5-3H]-Urd into TCA-insoluble material from murine leukemia L1210 cells; assay type: functional; conditions: Mus musculus
Procedure, shortened: (§3)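 Murine L1210 leukemia cells were exposed to compound and incorporation of [4,5-3H]leucine (protein) or [5-3H]Urd (RNA) into TCA-insoluble material was measured. MIC50 is the concentration reducing incorporation by 50%. Values are averages of at least three separate experiments.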

L1210 [7] = experiment: Minimum inhibitory concentration required to reduce incorporation of [4,5-3H]leucine into TCA-insoluble material from murine leukemia L1210 cells; assay type: functional; conditions: Mus musculus; procedure, shortened: as §3

SMILES	MIC50 [1]	MIC50 (Human alphaherpesvirus 2)	MIC50 (Human alphaherpesvirus 1)	MIC50 [2]	MIC50 (Coxsackievirus B4; Enterovirus B, read-out: MIC50)	MIC50 (L1210 [3])	MTC (HeLa)	MIC50 (Human respirovirus 3)	MIC50 (Poliovirus 1)	MTC (Vero)	MIC50 [4]	MIC50 (Sindbis virus)	MIC50 (L1210 [5])	MIC50 (Measles morbillivirus)	MTC (Oryctolagus cuniculus)	MIC50 (Coxsackievirus B4)	MIC50 (L1210 [6])	MIC50 (L1210 [7])
NC(=O)c1cn(C2OC(CO)CC2O)c2ncnc(N)c12 (centres undefined)	> 10 µg/mL	> 10 µg/mL	> 10 µg/mL	> 40 µg/mL	> 40 µg/mL	17 µg/mL (≈ 58 µM)	40 µg/mL	10 µg/mL (≈ 34.1 µM)	> 40 µg/mL	40 µg/mL	> 40 µg/mL	> 40 µg/mL	0.46 µg/mL (≈ 1.57 µM)	> 40 µg/mL	10 µg/mL	–	–	–
NC(=O)c1ncn([C@@H]2O[C@H](CO)[C@@H](O)[C@H]2O)n1 [RIBAVIRIN]	300 µg/mL (≈ 1230 µM)	> 400 µg/mL	> 400 µg/mL	75 µg/mL (≈ 307 µM)	40 µg/mL (≈ 164 µM)	–	>400 µg/mL	50 µg/mL (≈ 205 µM)	20 µg/mL (≈ 81.9 µM)	>400 µg/mL	4 µg/mL (≈ 16.4 µM)	65 µg/mL (≈ 266 µM)	–	30 µg/mL (≈ 123 µM)	>400 µg/mL	70 µg/mL (≈ 287 µM)	–	–
NC(=O)c1cn([C@H]2C[C@H](O)[C@@H](CO)O2)c2ncnc(N)c12	2 µg/mL (≈ 6.82 µM)	1 µg/mL (≈ 3.41 µM)	2 µg/mL (≈ 6.82 µM)	> 10 µg/mL	–	16 µg/mL (≈ 54.6 µM)	10 µg/mL	> 10 µg/mL	> 10 µg/mL	10 µg/mL	1 µg/mL (≈ 3.41 µM)	> 10 µg/mL	1.21 µg/mL (≈ 4.13 µM)	> 10 µg/mL	10 µg/mL	–	–	–
N#Cc1cn(C2OC(CO)CC2O)c2ncnc(N)c12 (centres undefined)	> 1 µg/mL	> 0.4 µg/mL	> 0.4 µg/mL	0.7 µg/mL (≈ 2.54 µM)	0.7 µg/mL (≈ 2.54 µM)	93 µg/mL (≈ 338 µM)	1 µg/mL	0.4 µg/mL (≈ 1.45 µM)	> 1 µg/mL	1 µg/mL	> 1 µg/mL	0.7 µg/mL (≈ 2.54 µM)	0.02 µg/mL (≈ 0.0727 µM)	> 1 µg/mL	1 µg/mL	>1 µg/mL	0.16 µg/mL (≈ 0.581 µM)	0.113 µg/mL (≈ 0.411 µM)
Nc1ncnc2c([C@H]3C[C@H](O)[C@@H](CO)O3)n[nH]c12	> 400 µg/mL	> 400 µg/mL	> 400 µg/mL	> 400 µg/mL	> 400 µg/mL	> 1000 µg/mL	>400 µg/mL	> 400 µg/mL	> 400 µg/mL	>400 µg/mL	> 400 µg/mL	> 400 µg/mL	867 µg/mL (≈ 3450 µM)	> 400 µg/mL	>400 µg/mL	–	> 100 µg/mL	> 1000 µg/mL
N#Cc1cn([C@@H]2O[C@H](CO)[C@@H](O)[C@@H]2O)c2ncnc(N)c12	> 10 µg/mL	2 µg/mL (≈ 6.87 µM)	7 µg/mL (≈ 24 µM)	> 10 µg/mL	> 10 µg/mL	14 µg/mL (≈ 48.1 µM)	10 µg/mL	> 10 µg/mL	> 10 µg/mL	10 µg/mL	> 10 µg/mL	> 10 µg/mL	2 µg/mL (≈ 6.87 µM)	> 10 µg/mL	10 µg/mL	–	10.3 µg/mL (≈ 35.4 µM)	4.8 µg/mL (≈ 16.5 µM)
Nc1ncnc2c1ccn2C1OC(CO)CC1O (centres undefined)	> 10 µg/mL	> 10 µg/mL	> 10 µg/mL	10 µg/mL (≈ 40 µM)	–	90 µg/mL (≈ 360 µM)	40 µg/mL	20 µg/mL (≈ 79.9 µM)	2 µg/mL (≈ 7.99 µM)	100 µg/mL	20 µg/mL (≈ 79.9 µM)	> 100 µg/mL	0.38 µg/mL (≈ 1.52 µM)	> 100 µg/mL	10 µg/mL	–	3.2 µg/mL (≈ 12.8 µM)	2.08 µg/mL (≈ 8.31 µM)
NC(=O)c1cn([C@@H]2O[C@H](CO)[C@@H](O)[C@@H]2O)c2ncnc(N)c12	3 µg/mL (≈ 9.7 µM)	1 µg/mL (≈ 3.23 µM)	4 µg/mL (≈ 12.9 µM)	6 µg/mL (≈ 19.4 µM)	–	50 µg/mL (≈ 162 µM)	10 µg/mL	1 µg/mL (≈ 3.23 µM)	> 10 µg/mL	40 µg/mL	1.5 µg/mL (≈ 4.85 µM)	> 40 µg/mL	0.98 µg/mL (≈ 3.17 µM)	10 µg/mL (≈ 32.3 µM)	40 µg/mL	–	5.85 µg/mL (≈ 18.9 µM)	2.2 µg/mL (≈ 7.11 µM)
Nc1ncnc2c([C@@H]3O[C@H](CO)[C@@H](O)[C@H]3O)[nH]nc12 [FORMYCIN]	10 µg/mL (≈ 37.4 µM)	8 µg/mL (≈ 29.9 µM)	10 µg/mL (≈ 37.4 µM)	> 10 µg/mL	–	7.5 µg/mL (≈ 28.1 µM)	1 µg/mL	2 µg/mL (≈ 7.48 µM)	> 1 µg/mL	10 µg/mL	> 1 µg/mL	> 10 µg/mL	3.7 µg/mL (≈ 13.8 µM)	> 10 µg/mL	20 µg/mL	–	25.7 µg/mL (≈ 96.2 µM)	5.5 µg/mL (≈ 20.6 µM)
N#Cc1cn([C@@H]2O[C@H](CO)[C@@H](O)[C@H]2O)c2ncnc(N)c12 [TOYOCAMYCIN]	> 0.04 µg/mL	> 0.04 µg/mL	> 0.04 µg/mL	> 0.04 µg/mL	–	38 µg/mL (≈ 130 µM)	0.4 µg/mL	> 0.04 µg/mL	> 0.4 µg/mL	0.04 µg/mL	0.07 µg/mL (≈ 0.24 µM)	> 0.04 µg/mL	0.006 µg/mL (≈ 0.0206 µM)	–	0.04 µg/mL	–	0.071 µg/mL (≈ 0.244 µM)	0.039 µg/mL (≈ 0.134 µM)
Nc1ncnc2c1ccn2[C@@H]1O[C@H](CO)[C@@H](O)[C@@H]1O	> 400 µg/mL	40 µg/mL (≈ 150 µM)	125 µg/mL (≈ 469 µM)	> 400 µg/mL	> 400 µg/mL	32 µg/mL (≈ 120 µM)	>400 µg/mL	300 µg/mL (≈ 1130 µM)	> 400 µg/mL	>400 µg/mL	> 350 µg/mL	> 400 µg/mL	7 µg/mL (≈ 26.3 µM)	> 400 µg/mL	>400 µg/mL	–	237 µg/mL (≈ 890 µM)	151 µg/mL (≈ 567 µM)
NC(=O)c1cn([C@@H]2O[C@H](CO)[C@@H](O)[C@H]2O)c2ncnc(N)c12 [SANGIVAMYCIN]	0.02 µg/mL (≈ 0.0647 µM)	0.07 µg/mL (≈ 0.226 µM)	0.07 µg/mL (≈ 0.226 µM)	> 0.4 µg/mL	–	> 100 µg/mL	0.4 µg/mL	0.02 µg/mL (≈ 0.0647 µM)	0.07 µg/mL (≈ 0.226 µM)	0.4 µg/mL	0.04 µg/mL (≈ 0.129 µM)	> 0.4 µg/mL	0.019 µg/mL (≈ 0.0614 µM)	–	1 µg/mL	–	–	0.014 µg/mL (≈ 0.0453 µM)
Nc1ncnc2c1ccn2[C@@H]1O[C@H](CO)[C@@H](O)[C@H]1O [TUBERCIDIN]	0.02 µg/mL (≈ 0.0751 µM)	0.1 µg/mL (≈ 0.376 µM)	0.1 µg/mL (≈ 0.376 µM)	0.04 µg/mL (≈ 0.15 µM)	0.07 µg/mL (≈ 0.263 µM)	5.4 µg/mL (≈ 20.3 µM)	0.4 µg/mL	0.07 µg/mL (≈ 0.263 µM)	0.02 µg/mL (≈ 0.0751 µM)	0.4 µg/mL	0.01 µg/mL (≈ 0.0376 µM)	0.2 µg/mL (≈ 0.751 µM)	0.04 µg/mL (≈ 0.15 µM)	0.3 µg/mL (≈ 1.13 µM)	0.4 µg/mL	0.07 µg/mL (≈ 0.263 µM)	0.29 µg/mL (≈ 1.09 µM)	0.173 µg/mL (≈ 0.65 µM)
Nc1ncnc2c(C3OC(CO)CC3O)n[nH]c12 (centres undefined)	> 400 µg/mL	–	> 400 µg/mL	> 400 µg/mL	> 400 µg/mL	> 1000 µg/mL	>400 µg/mL	> 400 µg/mL	> 400 µg/mL	>400 µg/mL	> 400 µg/mL	> 400 µg/mL	> 1000 µg/mL	100 µg/mL (≈ 398 µM)	>400 µg/mL	–	> 1000 µg/mL	> 1000 µg/mL
N#Cc1cn([C@H]2C[C@H](O)[C@@H](CO)O2)c2ncnc(N)c12	0.5 µg/mL (≈ 1.82 µM)	0.3 µg/mL (≈ 1.09 µM)	> 1 µg/mL	> 1 µg/mL	–	10 µg/mL (≈ 36.3 µM)	4 µg/mL	> 1 µg/mL	> 4 µg/mL	1 µg/mL	0.08 µg/mL (≈ 0.291 µM)	> 1 µg/mL	0.109 µg/mL (≈ 0.396 µM)	0.5 µg/mL (≈ 1.82 µM)	4 µg/mL	–	0.34 µg/mL (≈ 1.24 µM)	0.265 µg/mL (≈ 0.963 µM)
Nc1ncnc2c1ccn2[C@H]1C[C@H](O)[C@@H](CO)O1 [2'-Deoxytubercidin]	125 µg/mL (≈ 499 µM)	40 µg/mL (≈ 160 µM)	50 µg/mL (≈ 200 µM)	200 µg/mL (≈ 799 µM)	–	127 µg/mL (≈ 507 µM)	>400 µg/mL	40 µg/mL (≈ 160 µM)	150 µg/mL (≈ 599 µM)	>400 µg/mL	150 µg/mL (≈ 599 µM)	> 400 µg/mL	23 µg/mL (≈ 91.9 µM)	> 200 µg/mL	>400 µg/mL	–	205 µg/mL (≈ 819 µM)	44 µg/mL (≈ 176 µM)
Nc1ncnc2c1ccn2[C@@H]1O[C@H](CO)[C@H](O)[C@H]1O	> 10 µg/mL	0.07 µg/mL (≈ 0.263 µM)	0.2 µg/mL (≈ 0.751 µM)	> 40 µg/mL	–	6.7 µg/mL (≈ 25.2 µM)	4 µg/mL	> 40 µg/mL	> 4 µg/mL	40 µg/mL	> 4 µg/mL	> 40 µg/mL	0.248 µg/mL (≈ 0.931 µM)	> 40 µg/mL	10 µg/mL	–	–	–
